Results taken from ChEMBL document CHEMBL1629536, “Incorporation of piperazino functionality into 1,3-disubstituted urea as the tertiary pharmacophore affording potent inhibitors of soluble epoxide hydrolase with improved pharmacokinetic properties” (J Med Chem, 2010).
Values after ≈ are worked out from the molar mass of the structure shown.

What was measured:
[1] = target: T1, Bifunctional epoxide hydrolase 2 (Homo sapiens, UniProt P34913); assay: Inhibition of human recombinant soluble epoxide hydrolase expressed in baculovirus expression system by fluorimetric assay
T1 sequence (P34913 whole entry): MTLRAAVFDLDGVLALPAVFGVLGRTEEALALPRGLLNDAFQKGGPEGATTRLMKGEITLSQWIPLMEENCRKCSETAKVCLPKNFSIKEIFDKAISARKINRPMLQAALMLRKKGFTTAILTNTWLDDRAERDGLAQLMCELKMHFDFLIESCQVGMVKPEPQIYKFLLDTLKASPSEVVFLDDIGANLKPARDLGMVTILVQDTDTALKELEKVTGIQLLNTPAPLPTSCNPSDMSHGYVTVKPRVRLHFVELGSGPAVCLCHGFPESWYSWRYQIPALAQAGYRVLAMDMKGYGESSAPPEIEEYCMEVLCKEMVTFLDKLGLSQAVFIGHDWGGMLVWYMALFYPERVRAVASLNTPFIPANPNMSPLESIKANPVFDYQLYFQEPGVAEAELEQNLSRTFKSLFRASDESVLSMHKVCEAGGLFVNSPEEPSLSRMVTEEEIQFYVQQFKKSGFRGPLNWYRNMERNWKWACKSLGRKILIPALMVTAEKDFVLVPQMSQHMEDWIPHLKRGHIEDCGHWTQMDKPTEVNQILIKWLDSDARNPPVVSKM

[2] = Solubility in sodium phosphate buffer at 0.1 M pH 7.4 at 25 degC; format: physicochemical
[3] = Cmax in mouse at 5 mg/kg, po; format: ADME, organism-based; design: dose 5 mg/kg, route oral; details: in vivo
[4] = (§1) Half life in mouse at 5 mg/kg, po; format: ADME, organism-based; design: dose 5 mg/kg, route oral; details: in vivo
Procedure, shortened: (§2)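 Mice dosed by oral gavage at 5 mg/kg in oleic oil triglyceride containing 3% EtOH. Tail-vein blood was sampled before dosing and at 30, 60, 90, 120, 240, 450, 600 and 1440 min, then centrifuged at 3000 rpm, 4°C, 10 min. Plasma was analysed by LC/MS/MS. AUC and t1/2 came from noncompartmental fitting of the concentration-time data.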

[5] = AUC in mouse at 5 mg/kg, po; format: ADME, organism-based; design: dose 5 mg/kg, route oral; details: plasma; procedure, shortened: as §2
[6] = Tmax in mouse at 5 mg/kg, po; format: ADME, organism-based; design: dose 5 mg/kg, route oral; details: in vivo
[7] = system: Mus musculus; assay: as §1; format: ADME, organism-based; design: dose 5 mg/kg, route oral; details: in vivo; procedure, shortened: as §2

Structure (SMILES)	IC50 [1] [nM]	further results
O=C(Nc1cccc(OCCN2CCNCC2)c1)NC12CC3CC(CC(C3)C1)C2	67.1	–
CC(=O)N1CCN(CCOc2cccc(NC(=O)NC34CC5CC(CC(C5)C3)C4)c2)CC1	6	solubility [2]: 520 µg/mL (≈ 1180 µM)
CN1CCN(CCCCOc2ccccc2NC(=O)NC23CC4CC(CC(C4)C2)C3)CC1	5290	–
CC(C)(C)OC(=O)N1CCN(CCCCCOc2cccc(NC(=O)NC34CC5CC(CC(C5)C3)C4)c2)CC1	11.7	–
O=C(Nc1ccccc1OCCCN1CCNCC1)NC12CC3CC(CC(C3)C1)C2	97500	–
CN1CCN(CCCCCOc2cccc(NC(=O)NC34CC5CC(CC(C5)C3)C4)c2)CC1	11.5	–
COc1cc(C(=O)N2CCN(CCCCOc3cccc(NC(=O)NC45CC6CC(CC(C6)C4)C5)c3)CC2)cc(OC)c1OC	9.6	–
CS(=O)(=O)N1CCN(CCCCOc2cccc(NC(=O)NC34CC5CC(CC(C5)C3)C4)c2)CC1	1	solubility [2]: 2970 µg/mL (≈ 5880 µM); Cmax [3]: 160 nM; half-life [4]: 3.5 h; AUC [5]: 0.333 µM·h; Tmax [6]: 0.5 h
CC(C)(C)OC(=O)N1CCN(CCCOc2ccccc2NC(=O)NC23CC4CC(CC(C4)C2)C3)CC1	39.4	–
CN1CCN(CCOc2cccc(NC(=O)NC34CC5CC(CC(C5)C3)C4)c2)CC1	7.8	–
O=C(Nc1cccc(OCCCCN2CCN(C(=O)C(F)(F)F)CC2)c1)NC12CC3CC(CC(C3)C1)C2	1.8	–
O=C(O)CCCCCCCCCCCNC(=O)NC12CC3CC(CC(C3)C1)C2	–	solubility [2]: < 125 µg/mL; t1/2 [7]: 2.1 h; AUC [5]: 0.05 µM·h
CC(C)(C)OC(=O)N1CCN(CCCOc2ccc(NC(=O)NC34CC5CC(CC(C5)C3)C4)cc2)CC1	14.6	–
Cc1ccc(S(=O)(=O)N2CCN(CCCCOc3cccc(NC(=O)NC45CC6CC(CC(C6)C4)C5)c3)CC2)cc1	3.3	–
CC(C)(C)OC(=O)N1CCN(CCOc2cccc(NC(=O)NC34CC5CC(CC(C5)C3)C4)c2)CC1	2.8	–
O=C(Nc1cccc(OCCCN2CCNCC2)c1)NC12CC3CC(CC(C3)C1)C2	27.2	solubility [2]: 810 µg/mL (≈ 1960 µM)
CC(C)(C)OC(=O)N1CCN(CCCCOc2ccccc2NC(=O)NC23CC4CC(CC(C4)C2)C3)CC1	16.5	–
CC(=O)N1CCN(CCCOc2ccccc2NC(=O)NC23CC4CC(CC(C4)C2)C3)CC1	994	solubility [2]: 1780 µg/mL (≈ 3920 µM)
O=C(Nc1ccccc1OCCCCN1CCNCC1)NC12CC3CC(CC(C3)C1)C2	72800	–
CN1CCN(CCCCOc2cccc(NC(=O)NC34CC5CC(CC(C5)C3)C4)c2)CC1	13.3	–
O=C(Nc1cccc(OCCCCN2CCN(C(=O)CCl)CC2)c1)NC12CC3CC(CC(C3)C1)C2	1.4	–

Structure (SMILES)	IC50 [1] [nM]	further results
CC(=O)N1CCN(CCCOc2cccc(NC(=O)NC34CC5CC(CC(C5)C3)C4)c2)CC1	3.6	solubility [2]: 340 µg/mL (≈ 748 µM); Cmax [3]: 32 nM; half-life [4]: 8 h; AUC [5]: 0.185 µM·h; Tmax [6]: 0.5 h
CC(C)(C)OC(=O)N1CCN(C(=O)CCCOc2cccc(NC(=O)NC34CC5CC(CC(C5)C3)C4)c2)CC1	21.5	–
CN1CCN(CCCOc2ccccc2NC(=O)NC23CC4CC(CC(C4)C2)C3)CC1	2880	–
CN1CCN(CCCCOc2ccc(NC(=O)NC34CC5CC(CC(C5)C3)C4)cc2)CC1	44.8	–
O=C(Nc1cccc(OCCCCN2CCNCC2)c1)NC12CC3CC(CC(C3)C1)C2	14.8	–
CC(=O)N1CCN(CCCCOc2ccccc2NC(=O)NC23CC4CC(CC(C4)C2)C3)CC1	3150	–
CC(C)(C)OC(=O)N1CCN(CCCCOc2cccc(NC(=O)NC34CC5CC(CC(C5)C3)C4)c2)CC1	7.1	solubility [2]: 2780 µg/mL (≈ 5280 µM); Cmax [3]: 6 nM; half-life [4]: 59 h; AUC [5]: 0.085 µM·h; Tmax [6]: 9 h
CC(=O)N1CCN(CCCOc2ccc(NC(=O)NC34CC5CC(CC(C5)C3)C4)cc2)CC1	3.3	solubility [2]: 320 µg/mL (≈ 704 µM); Cmax [3]: 112 nM; half-life [4]: 6 h; AUC [5]: 0.58 µM·h; Tmax [6]: 0.5 h
O=C(Nc1ccc(OCCCCN2CCNCC2)cc1)NC12CC3CC(CC(C3)C1)C2	126	–
O=C(Nc1ccc(OCCCN2CCNCC2)cc1)NC12CC3CC(CC(C3)C1)C2	156	–
CC(C)(C)OC(=O)N1CCN(CCCOc2cccc(NC(=O)NC34CC5CC(CC(C5)C3)C4)c2)CC1	2.9	solubility [2]: 540 µg/mL (≈ 1050 µM); Cmax [3]: 6 nM; half-life [4]: 23 h; AUC [5]: 0.1 µM·h; Tmax [6]: 0.5 h
CC(=O)N1CCN(C(=O)CCCOc2cccc(NC(=O)NC34CC5CC(CC(C5)C3)C4)c2)CC1	5.4	–
CN1CCN(CCCOc2cccc(NC(=O)NC34CC5CC(CC(C5)C3)C4)c2)CC1	23.1	solubility [2]: 2210 µg/mL (≈ 5180 µM)
O=C(Nc1cccc(OCCCCCN2CCNCC2)c1)NC12CC3CC(CC(C3)C1)C2	13.8	–
CC(=O)N1CCN(CCCCOc2ccc(NC(=O)NC34CC5CC(CC(C5)C3)C4)cc2)CC1	7	solubility [2]: 700 µg/mL (≈ 1490 µM); Cmax [3]: 84 nM; half-life [4]: 14 h; AUC [5]: 0.67 µM·h; Tmax [6]: 0.5 h
CC(C)(C)OC(=O)N1CCN(CCCCOc2ccc(NC(=O)NC34CC5CC(CC(C5)C3)C4)cc2)CC1	20.1	–
CC(=O)N1CCN(CCCCCOc2cccc(NC(=O)NC34CC5CC(CC(C5)C3)C4)c2)CC1	2.8	–
CN1CCN(CCCOc2ccc(NC(=O)NC34CC5CC(CC(C5)C3)C4)cc2)CC1	17.9	–
CC(=O)N1CCN(CCCCOc2cccc(NC(=O)NC34CC5CC(CC(C5)C3)C4)c2)CC1	2.7	solubility [2]: 1820 µg/mL (≈ 3880 µM)
O=C(Nc1cccc(OCCCC(=O)N2CCNCC2)c1)NC12CC3CC(CC(C3)C1)C2	91.4	–
O=C(Nc1cccc(OCCCCN2CCN(C(=O)c3ccc(C(F)(F)F)cc3)CC2)c1)NC12CC3CC(CC(C3)C1)C2	13.6	–
